From PMC8245385 (Clinical Drug Investigation, 2021)
Where two headings read alike, the source gives them in different places.

Legend:
Safety and tolerability = type: in vivo, human; settings: doravirine 100 mg QD, islatravir 2.25 mg QD, alone or in combination; participants without HIV
How it was run: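 Safety was assessed throughout the study by adverse-event monitoring, physical examinations, vital signs, electrocardiography and laboratory safety tests. Investigators graded clinical adverse events as mild, moderate or severe in intensity. The analysis set was all participants given at least one dose of active study drug or placebo. Dosing was oral with water at the same time each day.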

[1] = cited from earlier work
[2] = cited from earlier work; remark: listed apart in the source
CYP enzymes = settings: cited from earlier work
[3] = Plasma pharmacokinetics in the doravirine/islatravir drug interaction study; type: in vivo, human
How it was run: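 Healthy adults were randomized and blinded. They took oral doravirine 100 mg or placebo QD for 5 days, then islatravir 2.25 mg QD for 14 days, then both for 5 days, with no washout and ≥10 h fasting before dosing on PK days. K2EDTA plasma went to validated LC-MS/MS (islatravir LLOQ 0.10 ng/mL). AUC0–24h used linear-up/log-down; GMRs came from a ln-scale mixed-effects model.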

[4] = cited from earlier work; remark: listed apart in the source
[5] = single oral doses, participants without HIV

Which results are given for `Cn1c(Cn2ccc(C(F)(F)F)c(Oc3cc(Cl)cc(C#N)c3)c2=O)n[nH]c1=O` [Doravirine]?
Tolerability (Safety and tolerability): generally well tolerated; Tolerability ([1]; doses of up to 1,200 mg in clinical studies): generally well tolerated; Apparent terminal half-life ([2]; 6–1200 mg orally): 12 to 21 h; Time to attainment of steady state ([2]; QD dosing, 200 mg orally): approximately 5 days; Range of median Tmax previously reported [2]: 1 to 4 h; Reduction of doravirine exposure on coadministration with rifabutin ([2]; moderate CYP3A4 inducer): 50%; Reduction of doravirine exposure on coadministration with rifampin ([2]; strong CYP3A4 inducer): 88%; Inhibition or induction of CYP enzymes (CYP enzymes; in vitro): not an inhibitor or inducer of CYP enzymes; Doravirine C24h, GMR (90% CI), (doravirine + islatravir)/doravirine ([3]; doravirine 100 mg QD with vs without islatravir 2.25 mg QD): 1.12 (0.95–1.32); AUC(0-t) ([3]; human, plasma, oral, 100 mg): 34 µM·h; Cmax ([3]; human, plasma, oral, 100 mg): 2440 nM; Tmax ([3]; human, plasma, oral, 100 mg): 2.5 h; concentration at 24 h ([3]; human, plasma, oral, 100 mg): 773 nM

Which results are given for `C#C[C@]1(CO)O[C@@H](n2cnc3c(N)nc(F)nc32)C[C@@H]1O` [Islatravir, 4'-Ethynyl-2-fluoro-2'-deoxyadenosine]?
Tolerability (Safety and tolerability): generally well tolerated; Tolerability ([1]; treatment-naive people living with HIV-1, oral doses 0.5–30 mg): generally well tolerated; Time to steady-state plasma concentrations ([4]; oral QD dosing): ~14 days; Half-life of islatravir [4, 5]: 49 to 61 h; Time at which peak plasma concentrations were attained [4, 5]: ~ 0.5 h; Metabolism by CYP enzymes (CYP enzymes): not metabolized by CYP enzymes; AUC(0-t) ([3]; human, plasma, oral, 2.25 mg): 0.254 µM·h; Cmax ([3]; human, plasma, oral, 2.25 mg): 63.5 nM; Tmax ([3]; human, plasma, oral, 2.25 mg): 0.52 h

Which results are given for `C#C[C@]1(COP(=O)(O)OP(=O)(O)OP(=O)(O)O)O[C@@H](n2cnc3c(N)nc(F)nc32)C[C@@H]1O` [islatravir-TP]?
Time at which peak intracellular islatravir-TP concentrations were attained ([4]; after islatravir administration): 6 to 24 h; Apparent terminal half-life of islatravir-TP ([4]; dosed daily to steady state): exceeded 7 days; Time to steady state of intracellular islatravir-TP ([4]; oral QD dosing of islatravir): ≤ 28 days; Intracellular half-life of islatravir-TP ([4]; single oral doses of islatravir): 118 to 171 h
